Marks after values point to notes of the source that are not given here.
Assays:
TNFα = test: In vitro TNFα assay; type: cell-based; conditions: Mus musculus, RAW264.7, read-out: TNFα inhibition
In short: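 Macrophages grown in RPMI 1640 with 10% FBS, penicillin and streptomycin. Cells preincubated with cytochalasin D (2.5 μM/10^6 cells) for 30 min, then seeded at 2×10^6 cells/mL. LPS added with test compound or celecoxib at 20 μM for 24 h. Supernatant TNFα measured by sandwich ELISA (TMB substrate, 30 min dark, H2SO4 stop, A450) against kit standard.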

[1] = system: NO (nitrite) in RAW264.7 mouse macrophages; test: Nitric oxide; type: cell-based; conditions: 20 µM compound, LPS-stimulated, LPS alone 20.46±1.03
[2] = system: carrageenan-induced rat-paw edema; test: Carrageenan-induced rat-paw edema, in vivo anti-inflammatory activity; set-up: species or system Wistar rats; conditions: oral, dose equimolar to ibuprofen 20 mg/kg; for Anti-inflammatory activity (% inhibition ± SEM) 3 hours: 3 hours post-carrageenan; for Anti-inflammatory activity (% inhibition ± SEM) 4 hours: 4 hours post-carrageenan
gastric mucosa = test: Acute ulcerogenic activity; type: in vivo; conditions: rats
In short: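 Rats; controls received 0.5% carboxymethyl cellulose. After dosing, rats were fed a normal diet for 17 h and then killed. Stomachs opened along the greater curvature and mucosa examined under microscopy. Scoring: 0.5 redness, 1 spot ulcer, 1.5 haemorrhagic streaks, 2 ulcers >3 but <5, 3 ulcers >5. Severity index = treated-group mean score minus control mean.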

SMILES	inhibition at 20 µM (TNFα)	NO (nitrite/mg, mmol/mg) 20 µM [1]	NO (nitrite/mg, mmol/mg) 20 µM ([1]; listed as celecoxib)	Anti-inflammatory activity (% inhibition ± SEM) 3 hours [2]	Anti-inflammatory activity (% inhibition ± SEM) 4 hours [2]	Gastric ulceration / mucosal damage (histopathology, in words) (gastric mucosa; 60 mg/kg)	Ulcerogenic activity (severity index ± SEM) (gastric mucosa; 60 mg/kg oral, killed after 17 hours, mean score minus control score)
Cc1ccc(-c2cc(C(F)(F)F)nn2-c2ccc(S(N)(=O)=O)cc2)cc1 [Celecoxib, celecoxib]	72%	7.53 ± 0.23 mmol/mg	7.53 mmol/mg	–	–	–	–
c1ccc(COc2ccc(-c3nn(-c4ccccc4)cc3CNc3ccccc3)cc2)cc1 [Compound 5a, N-((3-(4-(Benzyloxy)phenyl)-1-phenyl-1H-pyrazol-4-yl)methyl)aniline]	–	–	–	50.77±4.28 ^c %	47.91±4.39 ^c %	–	–
CC(C)Cc1ccc(C(C)C(=O)O)cc1 (stereo not drawn) [Ibuprofen, ibuprofen]	–	–	–	81.32±0.59 ^a %	79.23±0.4 ^a %	mucosal cell damage	1.16±0.4
